In ChEMBL document CHEMBL1149254, “The discovery of orally active triaminotriazine aniline amides as inhibitors of p38 MAP kinase” (J Med Chem, 2004):
Each block holds one compound with its values, some of them ahead of it. Calls of active or inactive are those of the source. The rule behind the calls is not given here.

How the values were obtained:
[1] = tested on: THP-1; assay: Inhibition of LPS-induced TNFalpha production in human THP1 cells by ELISA; assay type: functional, cell-based
Summary of the method: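 THP-1 cells grown in RPMI 1640 with 10% FBS, 40000 cells/well. Compound or vehicle was added (1% DMSO final), then LPS at 1 μg/mL final. Cells were incubated overnight at 37 °C, 5% CO2. TNF in the supernatant was measured by sandwich ELISA: anti-human TNF capture, biotinylated polyclonal detection, streptavidin-peroxidase read-out.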

[2] = molecular target: Mitogen-activated protein kinase 14 (Homo sapiens, UniProt Q16539); assay: Inhibition of human p38-alpha expressed in Escherichia coli
Chain of Mitogen-activated protein kinase 14 (Q16539 whole entry): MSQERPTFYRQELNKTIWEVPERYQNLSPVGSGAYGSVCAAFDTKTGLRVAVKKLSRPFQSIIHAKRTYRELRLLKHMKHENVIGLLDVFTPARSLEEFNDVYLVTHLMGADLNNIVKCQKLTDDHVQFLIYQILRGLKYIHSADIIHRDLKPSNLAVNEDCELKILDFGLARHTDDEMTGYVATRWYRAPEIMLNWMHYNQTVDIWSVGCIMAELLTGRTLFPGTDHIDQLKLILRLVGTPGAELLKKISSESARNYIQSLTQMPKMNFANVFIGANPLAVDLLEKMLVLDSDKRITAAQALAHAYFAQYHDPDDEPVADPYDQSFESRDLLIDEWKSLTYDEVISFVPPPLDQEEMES

[3] = molecular target: Tyrosine-protein kinase Lck (Homo sapiens, UniProt P06239); assay: Inhibition of LCK
Chain of Tyrosine-protein kinase Lck (P06239 whole entry): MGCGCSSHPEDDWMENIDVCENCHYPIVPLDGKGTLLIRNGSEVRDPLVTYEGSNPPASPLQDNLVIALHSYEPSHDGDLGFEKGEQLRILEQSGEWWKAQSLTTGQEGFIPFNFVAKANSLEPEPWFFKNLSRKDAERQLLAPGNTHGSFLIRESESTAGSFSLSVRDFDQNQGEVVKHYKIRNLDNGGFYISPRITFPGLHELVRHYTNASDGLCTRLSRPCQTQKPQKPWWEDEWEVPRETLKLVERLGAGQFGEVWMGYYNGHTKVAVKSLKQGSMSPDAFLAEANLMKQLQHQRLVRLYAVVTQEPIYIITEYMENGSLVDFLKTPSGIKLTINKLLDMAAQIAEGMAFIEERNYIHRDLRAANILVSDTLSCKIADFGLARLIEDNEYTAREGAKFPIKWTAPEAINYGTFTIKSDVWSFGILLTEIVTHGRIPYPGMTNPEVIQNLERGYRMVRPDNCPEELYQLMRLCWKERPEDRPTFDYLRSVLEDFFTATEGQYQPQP

[4] = molecular target: T1, Inhibitor of nuclear factor kappa-B kinase subunit beta (Homo sapiens, UniProt O14920); assay: Inhibition of human IKK2beta
T1 sequence (O14920 whole entry): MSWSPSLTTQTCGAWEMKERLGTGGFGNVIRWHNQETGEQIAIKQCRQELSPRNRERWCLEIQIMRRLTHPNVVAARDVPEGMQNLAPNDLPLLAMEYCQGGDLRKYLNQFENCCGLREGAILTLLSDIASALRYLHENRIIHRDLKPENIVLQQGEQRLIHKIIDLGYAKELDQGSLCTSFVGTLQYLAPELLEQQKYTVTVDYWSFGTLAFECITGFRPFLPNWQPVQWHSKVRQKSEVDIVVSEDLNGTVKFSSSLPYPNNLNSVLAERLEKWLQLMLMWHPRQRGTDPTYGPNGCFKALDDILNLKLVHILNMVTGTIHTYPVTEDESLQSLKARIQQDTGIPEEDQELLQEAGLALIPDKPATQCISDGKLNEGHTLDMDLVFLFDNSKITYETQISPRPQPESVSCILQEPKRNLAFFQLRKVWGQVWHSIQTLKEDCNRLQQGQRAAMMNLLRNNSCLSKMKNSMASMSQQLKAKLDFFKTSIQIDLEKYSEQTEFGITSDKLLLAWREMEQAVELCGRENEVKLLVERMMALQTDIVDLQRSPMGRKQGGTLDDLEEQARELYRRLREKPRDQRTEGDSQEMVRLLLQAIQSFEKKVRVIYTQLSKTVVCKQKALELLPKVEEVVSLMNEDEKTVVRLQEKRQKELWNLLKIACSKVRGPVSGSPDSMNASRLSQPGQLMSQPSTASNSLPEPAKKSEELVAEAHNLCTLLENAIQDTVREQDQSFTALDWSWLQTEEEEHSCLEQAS

[5] = molecular target: MAP kinase-activated protein kinase 2 (Homo sapiens, UniProt P49137); assay: Inhibition of MK2
Chain of MAP kinase-activated protein kinase 2 (P49137 whole entry): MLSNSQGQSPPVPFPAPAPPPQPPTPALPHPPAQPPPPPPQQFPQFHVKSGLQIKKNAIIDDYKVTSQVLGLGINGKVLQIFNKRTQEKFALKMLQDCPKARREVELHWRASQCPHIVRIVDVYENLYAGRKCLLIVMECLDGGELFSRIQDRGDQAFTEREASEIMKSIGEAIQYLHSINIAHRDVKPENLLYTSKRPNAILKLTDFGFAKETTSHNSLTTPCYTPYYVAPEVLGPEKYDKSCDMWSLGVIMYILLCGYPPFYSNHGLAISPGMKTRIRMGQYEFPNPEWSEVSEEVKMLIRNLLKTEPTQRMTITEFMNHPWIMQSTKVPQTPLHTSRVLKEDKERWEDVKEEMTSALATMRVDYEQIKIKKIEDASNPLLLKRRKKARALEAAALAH

[6] = tested on: Mus musculus; assay: Inhibition of LPS-induced TNFalpha release in BALB/c mouse administered at 10 mg/kg before 30 mins of LPS challenge; assay type: functional, organism-based; design: dose 10 mg/kg
Summary of the method: (§1)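 BALB/c mouse LPS-TNF model. Compound was given at 10 mpk at time points from 30 min to 10 h before LPS challenge, and TNF suppression was assessed at each pretreatment interval.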

[7] = tested on: Rattus norvegicus; assay: Suppression of paw swelling in adjuvant arthritis Lewis rat model at 50 mg/kg, po BID
[8] = tested on: Mus musculus; assay: Inhibition of LPS-induced TNFalpha release in po dosed BALB/c mouse after 90 mins; assay type: functional; settings: 1.5 h
Summary of the method: (§2)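 Female BALB/c mice, 6–8 weeks old. Compound in 100% PEG 300 given by oral gavage 30 min before ip LPS (0.1 mL of 10 μg/mL in PBS). Blood was taken 90 min after LPS and serum TNF-α measured by ELISA. Mean ± SD, n = 8 mice per group.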

[9] = molecular target: T2, Tyrosine-protein kinase ZAP-70 (Homo sapiens, UniProt P43403); assay: Inhibition of Zap70
T2 sequence (P43403 whole entry): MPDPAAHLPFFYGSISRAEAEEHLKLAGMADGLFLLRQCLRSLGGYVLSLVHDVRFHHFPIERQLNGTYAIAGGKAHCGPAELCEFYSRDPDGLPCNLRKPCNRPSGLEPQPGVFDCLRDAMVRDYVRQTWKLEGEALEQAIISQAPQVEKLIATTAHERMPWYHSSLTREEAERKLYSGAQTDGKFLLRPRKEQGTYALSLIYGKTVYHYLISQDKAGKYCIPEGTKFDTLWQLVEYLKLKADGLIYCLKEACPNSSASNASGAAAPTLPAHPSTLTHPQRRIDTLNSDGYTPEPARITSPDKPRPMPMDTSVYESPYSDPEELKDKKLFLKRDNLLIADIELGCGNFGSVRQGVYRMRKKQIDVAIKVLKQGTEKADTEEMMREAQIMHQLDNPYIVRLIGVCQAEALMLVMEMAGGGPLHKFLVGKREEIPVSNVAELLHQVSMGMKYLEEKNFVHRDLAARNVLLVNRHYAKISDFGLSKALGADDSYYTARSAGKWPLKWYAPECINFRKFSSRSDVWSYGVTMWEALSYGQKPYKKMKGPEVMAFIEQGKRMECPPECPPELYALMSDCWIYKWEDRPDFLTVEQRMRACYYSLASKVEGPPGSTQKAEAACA

[10] = molecular target: Protein kinase C delta type (Homo sapiens, UniProt Q05655); assay: Inhibition of PKCdelta
Chain of Protein kinase C delta type (Q05655 whole entry): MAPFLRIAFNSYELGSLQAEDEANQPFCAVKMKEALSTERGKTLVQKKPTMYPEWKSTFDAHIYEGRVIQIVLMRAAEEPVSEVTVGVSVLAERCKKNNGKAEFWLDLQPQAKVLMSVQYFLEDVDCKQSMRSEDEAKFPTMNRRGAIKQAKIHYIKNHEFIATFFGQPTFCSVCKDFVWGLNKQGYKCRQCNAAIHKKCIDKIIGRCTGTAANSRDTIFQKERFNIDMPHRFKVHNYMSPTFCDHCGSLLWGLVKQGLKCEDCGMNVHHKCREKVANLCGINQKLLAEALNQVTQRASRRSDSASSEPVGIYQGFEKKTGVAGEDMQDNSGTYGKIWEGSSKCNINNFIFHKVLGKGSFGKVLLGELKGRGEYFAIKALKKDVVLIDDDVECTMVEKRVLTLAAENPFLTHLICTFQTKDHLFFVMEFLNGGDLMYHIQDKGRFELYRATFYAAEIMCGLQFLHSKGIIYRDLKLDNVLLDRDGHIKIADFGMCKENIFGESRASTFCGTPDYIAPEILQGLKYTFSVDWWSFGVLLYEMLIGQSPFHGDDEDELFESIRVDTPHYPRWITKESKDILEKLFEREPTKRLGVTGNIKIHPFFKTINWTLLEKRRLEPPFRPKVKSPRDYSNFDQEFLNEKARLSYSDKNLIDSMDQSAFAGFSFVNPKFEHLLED

[11] = Cytotoxicity against phytohemagglutininin-stimulated human T blast cells at 30 uM after 24 hrs relative to control; assay type: cell-based; settings: t-cell
Summary of the method: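 PBMC T cells (1.25×10^6/mL) stimulated with 5 μg/mL PHA for 4 days to give dividing blasts. Blasts at 1.5×10^6/mL were exposed to 30 μM compound in RPMI with 10% FBS and 0.003% DMSO final, for 24 h at 37 °C, 5% CO2. Viability was read as metabolic activity by AlamarBlue and expressed relative to control.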

[12] = tested on: Mus musculus; assay: Inhibition of LPS-induced TNFalpha release in BALB/c mouse at 5 mg/kg, po after 90 mins; assay type: functional, organism-based; design: dose 5 mg/kg; summary of the method: as §2
[13] = molecular target: Vascular endothelial growth factor receptor 2 (Homo sapiens, UniProt P35968); assay: Inhibition of KDR
Chain of Vascular endothelial growth factor receptor 2 (P35968 whole entry): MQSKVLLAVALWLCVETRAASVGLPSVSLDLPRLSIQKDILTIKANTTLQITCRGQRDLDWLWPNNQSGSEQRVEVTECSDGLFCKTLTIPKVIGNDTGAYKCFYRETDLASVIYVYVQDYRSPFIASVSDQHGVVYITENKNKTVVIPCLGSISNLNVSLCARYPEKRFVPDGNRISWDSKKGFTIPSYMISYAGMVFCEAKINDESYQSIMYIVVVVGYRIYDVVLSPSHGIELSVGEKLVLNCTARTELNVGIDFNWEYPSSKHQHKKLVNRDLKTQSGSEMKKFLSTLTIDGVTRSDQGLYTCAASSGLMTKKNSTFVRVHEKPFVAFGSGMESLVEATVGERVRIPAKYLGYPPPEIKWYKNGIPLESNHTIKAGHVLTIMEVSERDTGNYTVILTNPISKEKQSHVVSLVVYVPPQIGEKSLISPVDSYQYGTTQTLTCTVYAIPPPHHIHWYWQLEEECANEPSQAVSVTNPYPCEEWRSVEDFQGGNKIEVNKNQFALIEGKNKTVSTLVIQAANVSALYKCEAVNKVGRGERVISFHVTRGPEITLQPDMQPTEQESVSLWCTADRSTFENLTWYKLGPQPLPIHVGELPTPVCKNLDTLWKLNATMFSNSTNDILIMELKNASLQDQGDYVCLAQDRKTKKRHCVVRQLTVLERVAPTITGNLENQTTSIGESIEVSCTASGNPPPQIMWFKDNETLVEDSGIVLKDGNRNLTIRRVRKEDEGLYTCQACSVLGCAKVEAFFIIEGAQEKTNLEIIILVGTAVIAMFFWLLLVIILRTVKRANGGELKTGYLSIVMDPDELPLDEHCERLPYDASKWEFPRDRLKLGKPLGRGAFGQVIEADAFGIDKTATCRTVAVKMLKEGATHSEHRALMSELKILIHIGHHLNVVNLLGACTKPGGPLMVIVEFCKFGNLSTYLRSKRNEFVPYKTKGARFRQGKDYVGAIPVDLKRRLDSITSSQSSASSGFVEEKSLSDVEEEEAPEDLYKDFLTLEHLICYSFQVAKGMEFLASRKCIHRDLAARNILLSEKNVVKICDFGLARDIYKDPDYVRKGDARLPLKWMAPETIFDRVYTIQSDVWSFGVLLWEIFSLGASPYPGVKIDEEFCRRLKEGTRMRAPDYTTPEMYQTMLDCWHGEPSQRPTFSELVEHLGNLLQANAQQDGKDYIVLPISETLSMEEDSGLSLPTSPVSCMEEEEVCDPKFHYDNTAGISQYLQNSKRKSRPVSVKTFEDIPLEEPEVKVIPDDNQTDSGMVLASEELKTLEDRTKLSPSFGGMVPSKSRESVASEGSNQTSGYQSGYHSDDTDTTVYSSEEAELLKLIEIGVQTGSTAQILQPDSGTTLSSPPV

[14] = Bioavailability in mouse; assay type: ADME, organism-based; settings: in vivo
[15] = Clearance in mouse; assay type: ADME, organism-based; settings: in vivo
[16] = molecular target: cAMP-dependent protein kinase (PKA) (Homo sapiens, UniProt P22694+P17612+P22612); assay: Inhibition of PKA; assay type: protein assay
[17] = molecular target: Mitogen-activated protein kinase 11 (Homo sapiens, UniProt Q15759); assay: Inhibition of human p38beta
Chain of Mitogen-activated protein kinase 11 (Q15759 whole entry): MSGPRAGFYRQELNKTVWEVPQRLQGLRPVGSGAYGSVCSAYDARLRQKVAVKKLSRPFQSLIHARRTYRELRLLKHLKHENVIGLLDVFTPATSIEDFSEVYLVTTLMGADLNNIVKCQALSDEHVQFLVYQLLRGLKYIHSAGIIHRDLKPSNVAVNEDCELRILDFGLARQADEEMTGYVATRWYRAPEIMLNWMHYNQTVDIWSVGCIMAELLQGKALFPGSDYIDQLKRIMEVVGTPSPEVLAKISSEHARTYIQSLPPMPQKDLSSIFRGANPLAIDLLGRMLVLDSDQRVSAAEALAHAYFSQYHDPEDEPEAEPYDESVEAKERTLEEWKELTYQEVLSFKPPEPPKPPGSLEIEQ

[18] = tested on: Mus musculus; assay: Inhibition of LPS-induced TNFalpha release in BALB/c mouse administered at 10 mg/kg before 2 hrs of LPS challenge; assay type: functional, organism-based; design: dose 10 mg/kg; summary of the method: as §1
[19] = molecular target: Protein kinase C alpha type (Homo sapiens, UniProt P17252); assay: Inhibition of PKCalpha
[20] = tested on: PBMC; assay: Inhibition of LPS-induced TNFalpha production in human PBMC by ELISA; assay type: functional, cell-based
Summary of the method: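 PBMC from healthy donors, isolated on ficoll, plated at 1×10^6 cells/mL in RPMI with 10% FBS. Compound was preincubated for 30 min, then cells were stimulated with 25 ng/mL LPS (final) for 6 h at 37 °C, 5% CO2. Supernatant TNF-α was measured by ELISA.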

[21] = Metabolic stability in mouse liver microsomes; assay type: ADME, Microsome
[22] = tested on: Liver microsomes; assay: Metabolic stability in human liver microsomes; assay type: ADME, Microsome
[23] = Half life in mouse; assay type: ADME, organism-based; settings: in vivo
[24] = molecular target: T3, Tyrosine-protein kinase JAK3 (Homo sapiens, UniProt P52333); assay: Inhibition of JAK3
T3 sequence (P52333 whole entry): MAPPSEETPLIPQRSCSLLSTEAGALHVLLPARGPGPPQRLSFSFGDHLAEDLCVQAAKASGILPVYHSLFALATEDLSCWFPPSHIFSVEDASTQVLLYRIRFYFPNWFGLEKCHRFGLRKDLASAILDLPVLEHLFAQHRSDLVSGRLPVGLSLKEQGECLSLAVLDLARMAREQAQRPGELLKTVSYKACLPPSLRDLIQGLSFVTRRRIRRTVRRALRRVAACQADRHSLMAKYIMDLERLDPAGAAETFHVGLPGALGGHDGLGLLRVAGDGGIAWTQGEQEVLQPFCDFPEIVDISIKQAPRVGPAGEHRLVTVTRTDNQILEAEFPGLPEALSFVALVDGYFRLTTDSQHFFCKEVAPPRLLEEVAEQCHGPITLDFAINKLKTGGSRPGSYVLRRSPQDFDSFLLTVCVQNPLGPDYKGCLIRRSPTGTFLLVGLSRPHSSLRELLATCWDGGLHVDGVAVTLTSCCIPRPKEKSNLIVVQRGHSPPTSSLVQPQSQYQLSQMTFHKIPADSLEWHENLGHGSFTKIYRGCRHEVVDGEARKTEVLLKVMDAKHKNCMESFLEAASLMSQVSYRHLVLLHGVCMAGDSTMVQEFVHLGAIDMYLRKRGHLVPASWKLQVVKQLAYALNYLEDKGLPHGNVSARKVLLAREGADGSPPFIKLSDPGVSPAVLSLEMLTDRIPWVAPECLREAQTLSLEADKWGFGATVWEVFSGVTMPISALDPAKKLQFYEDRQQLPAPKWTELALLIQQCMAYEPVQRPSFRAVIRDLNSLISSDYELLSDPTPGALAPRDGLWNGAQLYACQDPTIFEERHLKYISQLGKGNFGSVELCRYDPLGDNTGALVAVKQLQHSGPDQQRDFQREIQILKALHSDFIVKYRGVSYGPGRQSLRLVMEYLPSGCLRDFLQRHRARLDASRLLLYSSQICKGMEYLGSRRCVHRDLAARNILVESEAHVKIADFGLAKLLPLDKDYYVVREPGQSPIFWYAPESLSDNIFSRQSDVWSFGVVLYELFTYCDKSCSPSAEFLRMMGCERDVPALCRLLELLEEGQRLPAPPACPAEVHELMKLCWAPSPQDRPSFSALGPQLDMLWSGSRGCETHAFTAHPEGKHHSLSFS

SMILES: Cc1ccc(C(=O)NC2CCCC2)cc1Nc1nc(N[C@H]2CCNC2)nc(N(C)CC(C)(C)C)n1
IC50 [1]: 130 nM
IC50 [2]: 100 nM

SMILES: Cc1ccc(C(N)=O)cc1Nc1nc(NC[C@@H]2CC[C@H]3C[C@@H]2C3(C)C)nc(N2CCCNCC2)n1
IC50 [1]: 1700 nM
IC50 [2]: 1360 nM

SMILES: Cc1ccc(C(N)=O)cc1Nc1nc(NCC(C)C)nc(N[C@H]2CCNC2)n1
IC50 [1]: > 5000 nM
IC50 [2]: 73 nM

SMILES: Cc1ccc(C(N)=O)cc1Nc1nc(NC[C@@H]2CC[C@H]3C[C@@H]2C3(C)C)nc(N[C@H]2CCNC2)n1
IC50 [1]: 1100 nM
IC50 [2]: 53 nM

SMILES: Cc1ccc(C(=O)O)cc1Nc1nc(N(C)CC(C)(C)C)nc(N2CCCN(C)CC2)n1
IC50 [2]: > 1000 nM

SMILES: COC(=O)c1ccc(C)c(Nc2nc(N[C@H]3CCNC3)nc(N(C)CC(C)(C)C)n2)c1
IC50 [1]: > 250 nM
IC50 [2]: 346 nM

SMILES: Cc1ccc(C(N)=O)cc1Nc1nc(N[C@H]2CCNC2)nc(N(C)CC(C)c2ccccc2)n1 (stereo not given in full)
IC50 [1]: 2600 nM
IC50 [2]: 84 nM

SMILES: COCCNC(=O)c1ccc(C)c(Nc2nc(N[C@H]3CCNC3)nc(N(C)CC(C)(C)C)n2)c1
IC50 [1]: 680 nM
IC50 [2]: 264 nM

Compounds with a lower IC50 [2], results first:

IC50 [3]: > 10000 nM
IC50 [4]: > 10000 nM
IC50 [5]: > 10000 nM
IC50 [1]: 85 nM
IC50 [9]: > 50000 nM
IC50 [10]: > 10000 nM
IC50 [2]: 44 nM
IC50 [13]: > 10000 nM
bioavailability [14]: 8%
clearance [15]: 107 mL/min/kg
IC50 [16]: > 10000 nM
IC50 [17]: 22 nM
IC50 [19]: > 10000 nM
Stability [21]: 0.8 nmol/mg/min
Stability [22]: 0.2 nmol/mg/min
half-life [23]: 42 min
IC50 [24]: > 10000 nM
SMILES: CONC(=O)c1ccc(C)c(Nc2nc(N(C)CC(C)(C)C)nc(N3CCCN(C)CC3)n2)c1
Activity [6]: Active
Activity [7]: 50%
ED50 [8]: 3 mg/kg
Activity [11]: 70%
Activity [12]: Active
Activity [18]: Active
IC50 [20]: 4.6 nM

IC50 [1]: 325 nM
IC50 [2]: 28 nM
SMILES: Cc1ccc(C(N)=O)cc1Nc1nc(N[C@H]2CCNC2)nc(N(C)CC(C)C)n1

IC50 [1]: 120 nM
IC50 [2]: 18 nM
SMILES: CONC(=O)c1ccc(C)c(Nc2nc(N(C)CC(C)(C)C)nc(N3CCNCC3)n2)c1

IC50 [1]: 150 nM
IC50 [2]: 16 nM
SMILES: Cc1ccc(C(=O)NO)cc1Nc1nc(N[C@H]2CCNC2)nc(N(C)CC(C)(C)C)n1
